Source: ChEMBL document CHEMBL1157698, “Enhancing the intestinal absorption of molecules containing the polar guanidino functionality: a double-targeted prodrug approach” (J Med Chem, 2010)

T1: Serine hydrolase BPHL (Homo sapiens) (UniProt Q86WA6)
T1 sequence (whole entry): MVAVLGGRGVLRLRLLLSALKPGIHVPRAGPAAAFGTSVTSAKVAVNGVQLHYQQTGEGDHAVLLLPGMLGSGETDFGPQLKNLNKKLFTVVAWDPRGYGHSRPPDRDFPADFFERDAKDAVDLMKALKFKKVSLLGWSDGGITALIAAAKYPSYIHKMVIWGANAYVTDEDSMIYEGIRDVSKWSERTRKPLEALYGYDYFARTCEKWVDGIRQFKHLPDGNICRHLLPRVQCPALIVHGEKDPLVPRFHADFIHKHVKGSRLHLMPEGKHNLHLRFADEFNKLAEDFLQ

T2: Solute carrier family 15 member 1 (Homo sapiens, UniProt P46059)
T2 sequence (P46059 whole entry): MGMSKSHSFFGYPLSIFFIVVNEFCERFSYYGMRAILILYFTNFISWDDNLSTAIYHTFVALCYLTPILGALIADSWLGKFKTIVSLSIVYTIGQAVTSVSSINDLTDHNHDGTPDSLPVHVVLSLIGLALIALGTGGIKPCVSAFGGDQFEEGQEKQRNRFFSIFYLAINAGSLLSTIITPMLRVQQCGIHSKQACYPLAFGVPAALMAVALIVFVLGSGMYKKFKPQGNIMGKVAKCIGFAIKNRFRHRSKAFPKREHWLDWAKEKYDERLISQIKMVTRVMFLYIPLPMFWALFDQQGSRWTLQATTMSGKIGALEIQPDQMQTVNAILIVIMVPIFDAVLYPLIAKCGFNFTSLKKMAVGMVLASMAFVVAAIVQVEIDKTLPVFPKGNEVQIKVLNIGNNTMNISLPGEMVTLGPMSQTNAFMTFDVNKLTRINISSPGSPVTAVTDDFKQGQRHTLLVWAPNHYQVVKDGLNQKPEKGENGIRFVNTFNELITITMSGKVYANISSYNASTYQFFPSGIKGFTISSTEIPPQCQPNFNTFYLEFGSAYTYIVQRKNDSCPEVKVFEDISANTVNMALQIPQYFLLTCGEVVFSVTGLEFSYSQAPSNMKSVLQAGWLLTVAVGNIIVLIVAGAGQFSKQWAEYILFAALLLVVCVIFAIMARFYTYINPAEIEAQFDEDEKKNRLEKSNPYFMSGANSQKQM

B1: Serine hydrolase BPHL (Homo sapiens), Q86WA6 (protein)
chain: T1 sequence (whole entry)

Columns and labels:
[1] = target: T1, Serine hydrolase BPHL (Homo sapiens); experiment: Ratio of Kcat to Km of human recombinant VACVase assessed as hydrolysis
How it was run: (§1)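 Recombinant human VACVase expressed in and purified from E. coli, stored at −80 °C, protein measured by Bio-Rad DC assay against BSA. Run in 50 mM HEPES pH 7.4 at 37 °C with 5 min buffer preincubation, enzyme added, then substrate to start. Michaelis-Menten fit; kcat = Vmax/[enzyme]0 using 28.83 kDa mass, active protein normalized to valacyclovir specific activity. Triplicate.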

HeLa [2] = experiment: Stability in human HeLa cell homogenate after 2 hrs; format: ADME, cell-based
How it was run: (§2)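 Homogenates from HeLa or Caco-2 cells: NaCl-washed, collected in 10 mM phosphate pH 7.4, sonicated on ice, spun 10,000 rpm 10 min at 4 °C; supernatant adjusted to 500 μg/mL protein. Compound added from 200 mM DMSO stock at 37 °C.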

hPEPT1 = experiment: Drug uptake in human HeLa cells expressing hPEPT1 after 60 mins relative ro control; format: ADME, cell-based
How it was run: (§3)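 HeLa cells, with or without hPEPT1 adenovirus infection 3 days before assay, after 5 days' growth. Preincubated 15 min in pH 6.0 MES uptake buffer, then given 1 mM compound for 60 min at 37 °C. Cells washed in ice-cold DPBS, sonicated, TFA-precipitated (final 7%), supernatant read by HPLC and normalized to protein (nmol/mg). Donor solution stability by HPLC. Triplicate, mean ± SEM.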

[3] = target: T2, Solute carrier family 15 member 1; experiment: Inhibition of human PEPT1-mediated [3H]Gly-Sar uptake in human HeLa cells; format: cell-based
How it was run: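 HeLa cells grown 5 days, infected with hPEPT1 adenovirus 3 days before assay, washed in pH 6.0 MES uptake buffer. Incubated 30 min at 37 °C with 10 μM Gly-Sar (0.1 μM [3H]) plus test compound at 0.05–5 mM. Cells washed ice-cold, lysed in 0.1% SDS, scintillation counted. IC50 by nonlinear fit; n=4.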

HeLa [4] = experiment: Drug uptake in human HeLa cells after 60 mins; format: ADME, cell-based; settings: 1 h; how it was run: as §3
[5] = Chemical stability in pH 7.4 buffer after 2 hrs; format: physicochemical; settings: pH 7.4, 2 h
How it was run: (§4)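 Hydrolysis at 37 °C in pH 6.0 uptake buffer (140 mM NaCl, 5.4 mM KCl, 1.8 mM CaCl2, 0.8 mM MgSO4, 5 mM glucose, 25 mM MES) or 10 mM phosphate pH 7.4. Compound added from 200 mM DMSO stock. […] Triplicate, mean ± SEM.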

[6] = Chemical stability in pH 6 buffer after 2 hrs; format: physicochemical; settings: pH 6, 2 h; how it was run: as §4
Caco-2 [7] = experiment: Stability in human Caco-2 cell homogenate after 2 hrs; format: ADME, cell-based; settings: caco-2, 2 h; how it was run: as §2
HeLa [8] = experiment: Drug uptake in human HeLa cells expressing hPEPT1 after 60 mins; format: ADME, cell-based; settings: 1 h; how it was run: as §3
Caco-2 [9] = experiment: Stability in human Caco-2 cell homogenate assessed as half life of hydrolysis; format: ADME, Colon; how it was run: as §2
[10] = Stability in human HeLa cells expressing hPEPT1 after 60 mins; format: ADME, cell-based; settings: read-out: Stability; how it was run: as §3
[11] = Stability in apical side in human Caco-2 cells at 120 mins by permeability study; format: ADME, cell-based; settings: read-out: Stability
[12] = Stability in human HeLa cells after 60 mins; format: ADME, cell-based; settings: read-out: Stability; how it was run: as §3
HeLa [13] = experiment: Stability in human HeLa cell homogenate assessed as half life of hydrolysis; format: ADME, cell-based; how it was run: as §2
[14] = Chemical stability assessed as half life of hydrolysis in pH 7.4 buffer; format: physicochemical; settings: for t1/2: buffer; how it was run: as §4
[15] = substrate: CC(C)[C@H](N)C(=O)OCc1cccc(NC(=N)N)c1; experiment: (§5) Activity of human recombinant VACVase assessed as hydrolysis; how it was run: as §1
[16] = substrate: CC(C)[C@H](N)C(=O)OCCOCn1cnc2c(=O)nc(N)[nH]c21; experiment: as §5; how it was run: as §1
[17] = substrate: N=C(N)Nc1cccc(COC(=O)[C@@H](N)Cc2ccccc2)c1; experiment: as §5; how it was run: as §1
[18] = substrate: CC[C@H](C)[C@H](N)C(=O)OCc1cccc(NC(=N)N)c1; experiment: as §5; how it was run: as §1
[19] = substrate: CC(C)[C@H](N)C(=O)OCc1cccc(NC(=N)N)c1; experiment: (§6) Activity of human recombinant VACVase assessed as hydrolysis measured per ug of protein; how it was run: as §1
[20] = substrate: CC(C)[C@H](N)C(=O)OCCOCn1cnc2c(=O)nc(N)[nH]c21; experiment: as §6; how it was run: as §1
[21] = substrate: N=C(N)Nc1cccc(COC(=O)[C@@H](N)Cc2ccccc2)c1; experiment: as §6; how it was run: as §1
[22] = substrate: CC[C@H](C)[C@H](N)C(=O)OCc1cccc(NC(=N)N)c1; experiment: as §6; how it was run: as §1

Molecule | Ratio [1] | uptake ratio at 1 h (hPEPT1) | IC50 [3] | Drug uptake (HeLa [4]) | Stability [6] | Drug uptake (HeLa [8]) | t1/2 (Caco-2 [9]) | remaining at 1 h [10] | remaining at 2 h [11] | remaining at 1 h [12] | t1/2 (HeLa [13]) | t1/2 [14] | other results
N=C(N)Nc1cccc(COC(=O)[C@@H](N)Cc2ccccc2)c1 | 1660 mM⁻¹ s⁻¹ | – | – | – | – | – | – | – | – | – | – | – | –
N=C(N)Nc1cccc(CO)c1 [[3-(hydroxymethyl)phenyl]guanidine] | – | 1.4 | > 3000 µM | 3.8 nmol/mg | Stable | 5.5 nmol/mg | – | – | – | – | – | – | Stability (HeLa [2]): Stable; Stability [5]: Stable; Stability (Caco-2 [7]): Stable
CC[C@H](C)[C@H](N)C(=O)OCc1cccc(N=C(N)N)c1 | – | > 13 | 630 µM | < 2 nmol/mg | Stable | 27.7 nmol/mg | 0.993 h | 98.7% | 96.6% | 99% | 2.287 h | 11.75 h | –
CC[C@H](C)[C@H](N)C(=O)OCc1cccc(NC(=N)N)c1 | 1580 mM⁻¹ s⁻¹ | – | – | – | – | – | – | – | – | – | – | – | –
CC(C)[C@@H](N)C(=O)OCc1cccc(NC(=N)N)c1 | – | – | – | – | – | – | – | – | 98.8% | – | – | – | –
NC(N)=Nc1cccc(COC(=O)[C@@H](N)Cc2ccccc2)c1 | – | 8.8 | 2330 µM | 1.7 nmol/mg | Stable | 14.8 nmol/mg | < 0.017 h | 83.8% | 3.9% | 87.2% | < 0.083 h | 4.363 h | –
CC(C)[C@H](N)C(=O)OCCOCn1cnc2c(=O)nc(N)[nH]c21 | 850 mM⁻¹ s⁻¹ | – | – | – | – | – | – | – | – | – | – | – | –
CC(C)[C@H](N)C(=O)OCc1cccc(NC(=N)N)c1 | 3370 mM⁻¹ s⁻¹ | > 25 | 650 µM | < 2 nmol/mg | Stable | 50.2 nmol/mg | 0.08 h | 96.9% | 86.5% | 98% | 0.338 h | 8.227 h | –
CC(C)[C@H](N)C(=O)OCCOCn1cnc2c(=O)[nH]c(N)nc21 [VALACYCLOVIR] | – | – | 1420 µM | < 0.2 nmol/mg | Stable | 5.5 nmol/mg | 0.522 h | 96.8% | 94.7% | 99.2% | 2.37 h | – | half-life ([14]; pH 7.4 buffer): 8.23 h
B1 | – | – | – | – | – | – | – | – | – | – | – | – | Km [15]: 46 µM; kcat [15]: 154 s⁻¹; Km [16]: 68 µM; kcat [16]: 58 s⁻¹; Km [17]: 207 µM; kcat [17]: 345 s⁻¹; Km [18]: 9 µM; kcat [18]: 14 s⁻¹; Vmax [19]: 321 nmol/min/µg; Vmax [20]: 120 nmol/min; Vmax [21]: 718 nmol/min/µg; Vmax [22]: 30 nmol/min/µg
